Measured values: ChEMBL document CHEMBL2429848, “Proanthocyanidins from Spenceria ramalana and their effects on AGE formation in vitro and hyaloid-retinal vessel dilation in larval zebrafish in vivo” (J Nat Prod, 2013)
Active and inactive are the calls of the source. The calls are words filed in the database; no cut-off is given here.

Columns and labels:
Danio rerio [1] = species: Danio rerio; assay: Antidiabetic retinopathic activity in zebrafish flk:EGFP transgenic embryo assessed as reduction of high glucose-induced dilation of hyaloidretinal vessels at 10 to 20 uM treated 1 day post fertilization to 6 days post fertilization; assay type: functional, organism-based
In short: (§1)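 flk:EGFP transgenic embryos, five per well, were kept from 1 dpf in egg water with 30 mM glucose plus compound (10 or 20 μM) until 6 dpf. They were then fixed in 4% PFA, and lenses were isolated with the optic disc up and imaged by fluorescence. Diameters were taken in 3–4 main branches up to the first sub-branch. Percentage inhibition = [1 − (Tn − Cav)/(HGav − Cav)] × 100, from three independent experiments.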

[2] = Antiglycation activity assessed as inhibition of advanced glycation end product formation after 7 days by spectrofluorometric analysis; assay type: physicochemical
In short: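 Bovine serum albumin (10 mg/mL) in 50 mM phosphate buffer pH 7.4 with 0.02% sodium azide was mixed with 0.2 M fructose/glucose solution and serially diluted compound, with aminoguanidine as positive control. Samples were incubated 7 days at 37 °C and fluorescence read at ex 350/em 450 nm, in triplicate. IC50 came from least-squares regression of log concentration against remaining activity.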

Danio rerio [3] = species: Danio rerio; assay: Antidiabetic retinopathic activity in zebrafish flk:EGFP transgenic embryo assessed as reduction of high glucose-induced dilation of hyaloidretinal vessels at 20 uM treated 1 day postfertilization to 6 days postfertilization relative to control; assay type: functional; set-up: scale not given: the % may be the effect or the level left; in short: as §1
Danio rerio [4] = species: Danio rerio; assay: Toxicity in zebrafish flk:EGFP transgenic embryo at 10 to 20 uM treated 1 day post fertilization to 6 days post fertilization; assay type: organism-based; details: in vivo
Danio rerio [5] = species: Danio rerio; assay: Antidiabetic retinopathic activity in zebrafish flk:EGFP transgenic embryo assessed as reduction of high glucose-induced dilation of hyaloidretinal vessels at 10 uM treated 1 day postfertilization to 6 days postfertilization relative to control; assay type: functional; set-up: scale not given: the % may be the effect or the level left; in short: as §1

## Oc1ccc([C@@H]2Oc3c(c(O)cc4c3[C@@H]3c5c(O)cc6c(c5O[C@](c5ccc(O)cc5)(O4)[C@H]3O)[C@@H]3c4c(O)cc(O)cc4O[C@](c4ccc(O)cc4)(O6)[C@H]3O)C[C@H]2O)cc1
Danio rerio [1]
  Activity: Active
[2]
  IC50: 39.8 µM

## Oc1ccc([C@@]23Oc4cc(O)cc(O)c4[C@@H](c4c(cc(O)c5c4O[C@H](c4ccc(O)c(O)c4)[C@@H](O)C5)O2)[C@@H]3O)cc1
Danio rerio [3]
  Activity: 104%
[2]
  IC50: 14.1 µM

## Oc1ccc([C@@H]2Oc3c(c(O)cc4c3[C@@H]3c5c(O)cc(O)cc5O[C@](c5ccc(O)cc5)(O4)[C@H]3O)C[C@H]2O)cc1
Danio rerio [1]
  Activity: Active
[2]
  IC50: 34.7 µM

## Oc1ccc([C@@H]2Oc3c(c(O)cc4c3[C@@H]3c5c(O)cc6c(c5O[C@](c5ccc(O)c(O)c5)(O4)[C@H]3O)[C@@H]3c4c(O)cc(O)cc4O[C@](c4ccc(O)cc4)(O6)[C@H]3O)C[C@H]2O)cc1
Danio rerio [4]
  Activity: Non-toxic
Danio rerio [3]
  Activity: 164.1%
Danio rerio [5]
  Activity: 157.7%
[2]
  IC50: 17.4 µM

## O=C(O[C@@H]1Cc2c(O)cc(O)cc2O[C@@H]1c1ccc(O)c(O)c1)c1cc(O)c(O)c(O)c1 [EPICATECHIN GALLATE]
[2]
  IC50: 15.1 µM

## OC[C@H]1O[C@@H](O[C@@H]2Cc3c(O)cc4c(c3O[C@H]2c2ccc(O)cc2)[C@@H]2c3c(O)cc(O)cc3O[C@](c3ccc(O)cc3)(O4)[C@H]2O)[C@H](O)[C@@H](O)[C@@H]1O
Danio rerio [1]
  Activity: Active
[2]
  IC50: 32.1 µM

## Oc1ccc([C@H]2Oc3c(c(O)cc4c3[C@@H]3c5c(O)cc(O)cc5O[C@](c5ccc(O)cc5)(O4)[C@H]3O)C[C@@H]2O)cc1
Danio rerio [1]
  Activity: Active
[2]
  IC50: 33.5 µM

## Oc1cc(O)c2c(c1)O[C@H](c1ccc(O)c(O)c1)[C@H](O)C2 [(-)-EPICATECHIN]
[2]
  IC50: 13.6 µM

## N=C(N)NN [PIMAGEDINE]
[2]
  IC50: 966 µM
